In ChEMBL document CHEMBL3425454, “Synthesis, biological evaluation and modeling studies of terphenyl topoisomerase IIα inhibitors as anticancer agents” (Eur J Med Chem, 2015):
Active and inactive are the calls of the source. No cut-off for these calls is given here.

Columns and labels:
MDA-MB-435 = assay: Cytotoxicity against human MDA-MB-435 cells assessed as cell growth inhibition after 72 hrs by MTT assay; format: functional, cell-based; conditions: MDA-MB-435, 72 h
How it was run: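 MDA-MB-435 cells treated in triplicate with a range of concentrations for 72 h at 37°C, 5% CO2. Medium then replaced, MTT (5 mg/mL) added for 4 h, followed by overnight lysis in 10% SDS/5% isobutanol/12 mM HCl. Absorbance read at 590 nm; inhibition computed against control and blank wells. IC50 = concentration giving 50% growth inhibition, mean±SD of three experiments.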

[1] = biological target: T1, Topoisomerase I (Bos taurus) (UniProt Q2HPH0); assay: Inhibition of calf thymus topoisomerase-1 assessed as conversion of negatively supercoiled plasmid DNA pBR322 to relaxed DNA at 100 uM after 30 mins by agarose gel electrophoresis
T1 sequence (whole entry): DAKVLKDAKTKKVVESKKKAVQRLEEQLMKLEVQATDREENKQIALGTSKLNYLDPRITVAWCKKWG
How it was run: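 Relaxation of 0.5 μg supercoiled pBR322 by 1 unit calf thymus TOP1 in 10 mM Tris-HCl pH 7.9, 150 mM NaCl, 0.1% BSA, 1 mM spermidine, 5% glycerol; 30 min at 37 °C. Reaction stopped with sarcosyl/bromophenol blue/glycerol. Products run on 1% agarose in TAE at 5 V/cm for 2 h and stained with ethidium bromide (0.5 μg/mL). Performed at least in duplicate.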

[2] = biological target: DNA topoisomerase 2-alpha (Homo sapiens) (UniProt P11388); assay: Inhibition of human recombinant topoisomerase-2 alpha assessed as conversion of negatively supercoiled plasmid DNA pBR322 to relaxed DNA at 100 uM after 30 mins by agarose gel electrophoresis
How it was run: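 Recombinant human TOP2α (1 unit) incubated with 0.5 μg supercoiled pBR322 in 10 mM Tris-HCl pH 7.9, 50 mM NaCl, 50 mM KCl, 5 mM MgCl2, 1 mM EDTA, 1 mM ATP, BSA; 30 min at 30 °C. Stopped with 7 mM EDTA. Products resolved on 1% agarose in TAE at 5 V/cm for 2 h and stained with ethidium bromide. Performed at least in duplicate.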

[3] = biological target: DNA topoisomerase 2-alpha (Homo sapiens) (UniProt P11388); assay: Inhibition of human recombinant topoisomerase-2 alpha-mediated DNA cleavage using circular supercoiled plasmid DNA as substrate
[4] = biological target: DNA topoisomerase 2-alpha (Homo sapiens) (UniProt P11388); assay: Inhibition of human recombinant topoisomerase-2 alpha assessed as topoisomerase poison activity using circular supercoiled plasmid DNA as substrate

DNA topoisomerase 2-alpha (Homo sapiens), sequence (P11388 whole entry): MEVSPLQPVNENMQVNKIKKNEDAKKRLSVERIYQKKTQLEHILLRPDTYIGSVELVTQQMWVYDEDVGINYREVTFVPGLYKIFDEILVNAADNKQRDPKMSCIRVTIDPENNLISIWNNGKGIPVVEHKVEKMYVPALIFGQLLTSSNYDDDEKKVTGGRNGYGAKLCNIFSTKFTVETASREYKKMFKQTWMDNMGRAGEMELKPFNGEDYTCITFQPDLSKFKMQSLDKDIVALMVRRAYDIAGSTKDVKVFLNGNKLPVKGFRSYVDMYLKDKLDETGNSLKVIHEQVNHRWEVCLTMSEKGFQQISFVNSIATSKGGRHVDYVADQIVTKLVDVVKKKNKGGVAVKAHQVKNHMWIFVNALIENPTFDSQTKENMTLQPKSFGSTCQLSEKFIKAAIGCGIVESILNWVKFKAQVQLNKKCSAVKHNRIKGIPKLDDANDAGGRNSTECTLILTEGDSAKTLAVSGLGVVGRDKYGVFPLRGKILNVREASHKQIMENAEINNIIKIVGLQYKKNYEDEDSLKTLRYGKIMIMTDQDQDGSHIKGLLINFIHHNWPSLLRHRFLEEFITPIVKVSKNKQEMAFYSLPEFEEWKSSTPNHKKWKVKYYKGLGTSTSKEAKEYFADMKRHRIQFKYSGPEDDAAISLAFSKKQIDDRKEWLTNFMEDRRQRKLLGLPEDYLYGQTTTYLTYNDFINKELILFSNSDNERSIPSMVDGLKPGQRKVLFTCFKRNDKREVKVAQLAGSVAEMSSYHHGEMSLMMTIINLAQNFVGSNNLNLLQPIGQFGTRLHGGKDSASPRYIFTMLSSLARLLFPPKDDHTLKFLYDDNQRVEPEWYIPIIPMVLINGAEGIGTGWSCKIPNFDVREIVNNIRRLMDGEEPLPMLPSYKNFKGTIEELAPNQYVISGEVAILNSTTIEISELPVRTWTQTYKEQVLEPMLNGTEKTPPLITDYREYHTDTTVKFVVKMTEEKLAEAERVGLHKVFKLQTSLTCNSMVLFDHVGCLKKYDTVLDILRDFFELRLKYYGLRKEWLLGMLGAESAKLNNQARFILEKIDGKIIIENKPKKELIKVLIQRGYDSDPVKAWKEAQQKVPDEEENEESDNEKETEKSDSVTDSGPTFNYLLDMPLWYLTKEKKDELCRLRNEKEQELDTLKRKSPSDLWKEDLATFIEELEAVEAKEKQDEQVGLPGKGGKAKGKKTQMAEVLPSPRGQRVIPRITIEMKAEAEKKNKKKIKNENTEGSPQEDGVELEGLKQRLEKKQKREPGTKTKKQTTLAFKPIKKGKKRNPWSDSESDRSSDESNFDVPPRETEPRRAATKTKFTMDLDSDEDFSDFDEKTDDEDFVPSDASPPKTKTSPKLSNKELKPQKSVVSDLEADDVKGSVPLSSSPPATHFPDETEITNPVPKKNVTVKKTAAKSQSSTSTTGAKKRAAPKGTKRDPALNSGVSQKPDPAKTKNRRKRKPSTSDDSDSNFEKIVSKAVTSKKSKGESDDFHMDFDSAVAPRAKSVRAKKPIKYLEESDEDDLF

SMILES	IC50 (MDA-MB-435) [µM]	further results
COc1ccc(-c2cccc(OC)c2OC)cc1OC	23.1	–
COc1ccc(-c2ccc(-c3ccc(C(=O)O)cc3)c(OC)c2OC)cc1OC	> 100	–
Oc1ccc(-c2ccc(-c3ccc(O)c(O)c3)c(O)c2O)cc1O	3.96	inhibition [1]: Active; inhibition [2]: Active; inhibition [3]: Active; inhibition [4]: inactive
O=C(O)c1ccc(-c2ccc(-c3ccc(O)cc3)c(O)c2O)cc1O	36.8	–
COc1c(-c2ccc(O)cc2)ccc(-c2ccc(O)c(C(=O)O)c2)c1OC	> 100	–
O=C(O)c1ccc(-c2ccc(-c3ccc(O)c(O)c3)c(O)c2O)cc1	> 100	–
COc1ccc(-c2ccc(-c3ccc(OC)cc3)c(OC(C)=O)c2OC(C)=O)cc1	96.8	–
COc1cc([C@@H]2c3cc4c(cc3[C@@H](O[C@@H]3O[C@@H]5CO[C@@H](C)O[C@H]5[C@H](O)[C@H]3O)[C@H]3COC(=O)[C@H]23)OCO4)cc(OC)c1O [ETOPOSIDE]	2.81	inhibition [2]: Active
CCOc1c(-c2ccc(O)cc2)ccc(-c2ccc(O)cc2)c1OCC	41.8	–
COc1ccc(-c2ccc(-c3ccc(OC)c(OC)c3)c(OC(C)=O)c2OC(C)=O)cc1OC	> 100	–
O=[N+]([O-])c1cc(-c2ccc(O)c([N+](=O)[O-])c2)ccc1O	> 100	–
Oc1ccc(-c2ccc(-c3ccc(O)c(O)c3)c(O)c2O)cc1	4.1	–
O=C(O)c1cc(-c2ccc(-c3ccc(O)cc3)c(O)c2O)ccc1O	99.8	–
COc1c(-c2ccc(O)c([N+](=O)[O-])c2)ccc(-c2ccc(O)c([N+](=O)[O-])c2)c1OC	61.8	–
COc1c(-c2ccc(O)cc2)ccc(-c2ccc(C(=O)O)c(O)c2)c1OC	> 100	–
COC(=O)c1cc(-c2ccc(-c3ccc(O)cc3)c(OC)c2OC)ccc1O	44.8	–
Oc1ccc(-c2ccc(-c3ccc(O)cc3)c(O)c2O)cc1	> 100	–
COc1ccc(-c2ccc(-c3ccc(OC)c(OC)c3)c(OC)c2OC)cc1OC	90.8	–
CCOc1c(-c2ccc(OC)c(OC)c2)ccc(-c2ccc(OC)c(OC)c2)c1OCC	> 100	–
COC(=O)c1ccc(-c2ccc(-c3ccc(O)cc3)c(OC)c2OC)cc1O	20.9	–
COc1c(-c2ccc(O)cc2)ccc(-c2ccc(O)cc2)c1OC	14.7	inhibition [2]: Active
